According to ChEMBL document CHEMBL1157586 (Bioorg Med Chem, 2010):
Values after ≈ are worked out from the molar mass of the structure shown. Each block holds one compound with its values, some of them ahead of it.

Experiments:
[1] = molecular target: Serine/threonine-protein kinase PLK1 (Homo sapiens, UniProt P53350); assay: Inhibition of PLK1
[2] = molecular target: Cyclin-dependent kinase 7/ cyclin H (Homo sapiens, UniProt P50613); assay: Inhibition of CDK7/cyclin H by scintillation proximity assay; assay type: protein-complex assay
[3] = Plasma protein binding in human by HPLC analysis; assay type: ADME, cell-free; conditions: read-out: PPB (converted)
[4] = molecular target: CYP3A4 (Homo sapiens, UniProt P08684); assay: Inhibition of human CYP3A4 assessed as residual activity at 10 uM; assay type: ADME; conditions: read-out: Activity
[5] = Solubility at pH 7; assay type: physicochemical; conditions: buffer
[6] = molecular target: MAP kinase-activated protein kinase 2 (Homo sapiens, UniProt P49137); assay: Inhibition of MAPKAPK2 by scintillation proximity assay
Chain of MAP kinase-activated protein kinase 2 (P49137 whole entry): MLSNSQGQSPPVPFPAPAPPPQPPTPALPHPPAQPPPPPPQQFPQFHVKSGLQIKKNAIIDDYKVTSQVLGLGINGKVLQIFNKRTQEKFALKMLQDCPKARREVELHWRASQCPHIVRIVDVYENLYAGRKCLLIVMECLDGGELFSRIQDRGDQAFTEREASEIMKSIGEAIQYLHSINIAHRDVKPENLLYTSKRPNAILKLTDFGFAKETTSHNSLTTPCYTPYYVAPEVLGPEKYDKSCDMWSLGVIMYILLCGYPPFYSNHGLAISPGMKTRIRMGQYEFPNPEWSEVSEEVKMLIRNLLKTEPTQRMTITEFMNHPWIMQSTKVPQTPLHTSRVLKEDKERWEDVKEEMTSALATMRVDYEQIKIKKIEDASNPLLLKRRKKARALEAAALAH

[7] = molecular target: Fibroblast growth factor receptor 1 (Homo sapiens, UniProt P11362); assay: Inhibition of FGFR1 by scintillation proximity assay
[8] = molecular target: Aurora kinase B (Homo sapiens, UniProt Q96GD4); assay: Inhibition of Aurora B by scintillation proximity assay
Chain of Aurora kinase B (Q96GD4 whole entry): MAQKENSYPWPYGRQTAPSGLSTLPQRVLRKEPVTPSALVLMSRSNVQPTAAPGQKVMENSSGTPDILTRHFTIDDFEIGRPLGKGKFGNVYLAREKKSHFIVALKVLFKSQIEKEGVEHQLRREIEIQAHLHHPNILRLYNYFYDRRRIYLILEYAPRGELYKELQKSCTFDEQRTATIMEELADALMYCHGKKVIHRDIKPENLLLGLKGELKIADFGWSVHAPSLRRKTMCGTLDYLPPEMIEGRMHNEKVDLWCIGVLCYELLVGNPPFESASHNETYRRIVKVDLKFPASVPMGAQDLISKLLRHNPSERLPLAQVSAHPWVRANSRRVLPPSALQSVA

[9] = molecular target: Cyclin-dependent kinase 1/cyclin B1 (Homo sapiens, UniProt P06493); assay: Inhibition of CDK1/cyclin B; assay type: protein-complex assay
[10] = molecular target: Tyrosine-protein kinase JAK2 (Homo sapiens, UniProt O60674); assay: Inhibition of JAK2 by scintillation proximity assay
Chain of Tyrosine-protein kinase JAK2 (O60674 whole entry): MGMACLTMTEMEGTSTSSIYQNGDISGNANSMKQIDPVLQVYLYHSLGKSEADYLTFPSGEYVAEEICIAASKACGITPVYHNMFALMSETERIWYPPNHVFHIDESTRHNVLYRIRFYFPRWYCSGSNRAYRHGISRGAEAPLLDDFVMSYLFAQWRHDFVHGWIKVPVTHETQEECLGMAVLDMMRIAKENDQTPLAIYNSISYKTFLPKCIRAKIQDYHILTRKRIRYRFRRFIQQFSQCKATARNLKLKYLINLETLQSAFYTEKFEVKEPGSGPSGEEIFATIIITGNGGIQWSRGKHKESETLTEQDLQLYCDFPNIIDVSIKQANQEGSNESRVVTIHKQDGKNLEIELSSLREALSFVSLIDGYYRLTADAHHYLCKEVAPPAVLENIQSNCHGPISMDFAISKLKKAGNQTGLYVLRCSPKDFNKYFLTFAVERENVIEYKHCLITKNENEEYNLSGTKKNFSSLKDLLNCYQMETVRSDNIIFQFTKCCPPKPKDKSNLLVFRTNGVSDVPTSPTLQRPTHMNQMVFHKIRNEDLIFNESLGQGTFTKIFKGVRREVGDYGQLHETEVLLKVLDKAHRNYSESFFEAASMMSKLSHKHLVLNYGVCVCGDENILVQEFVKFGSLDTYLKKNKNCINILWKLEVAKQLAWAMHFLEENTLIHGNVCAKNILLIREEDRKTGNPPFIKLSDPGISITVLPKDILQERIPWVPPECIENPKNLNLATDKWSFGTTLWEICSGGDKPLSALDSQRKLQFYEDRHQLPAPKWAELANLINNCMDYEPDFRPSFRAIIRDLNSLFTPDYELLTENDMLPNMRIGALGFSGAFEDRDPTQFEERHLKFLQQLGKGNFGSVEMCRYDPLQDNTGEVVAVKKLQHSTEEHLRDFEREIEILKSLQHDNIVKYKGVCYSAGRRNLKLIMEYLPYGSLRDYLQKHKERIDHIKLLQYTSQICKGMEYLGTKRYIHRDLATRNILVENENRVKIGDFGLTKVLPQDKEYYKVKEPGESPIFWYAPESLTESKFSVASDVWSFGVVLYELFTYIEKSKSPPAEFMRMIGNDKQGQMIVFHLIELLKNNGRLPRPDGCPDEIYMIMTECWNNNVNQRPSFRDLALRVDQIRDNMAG

[11] = molecular target: Cell division cycle 7-related protein kinase (Homo sapiens, UniProt O00311); assay: Inhibition of CDC7 by scintillation proximity assay
Chain of Cell division cycle 7-related protein kinase (O00311 whole entry): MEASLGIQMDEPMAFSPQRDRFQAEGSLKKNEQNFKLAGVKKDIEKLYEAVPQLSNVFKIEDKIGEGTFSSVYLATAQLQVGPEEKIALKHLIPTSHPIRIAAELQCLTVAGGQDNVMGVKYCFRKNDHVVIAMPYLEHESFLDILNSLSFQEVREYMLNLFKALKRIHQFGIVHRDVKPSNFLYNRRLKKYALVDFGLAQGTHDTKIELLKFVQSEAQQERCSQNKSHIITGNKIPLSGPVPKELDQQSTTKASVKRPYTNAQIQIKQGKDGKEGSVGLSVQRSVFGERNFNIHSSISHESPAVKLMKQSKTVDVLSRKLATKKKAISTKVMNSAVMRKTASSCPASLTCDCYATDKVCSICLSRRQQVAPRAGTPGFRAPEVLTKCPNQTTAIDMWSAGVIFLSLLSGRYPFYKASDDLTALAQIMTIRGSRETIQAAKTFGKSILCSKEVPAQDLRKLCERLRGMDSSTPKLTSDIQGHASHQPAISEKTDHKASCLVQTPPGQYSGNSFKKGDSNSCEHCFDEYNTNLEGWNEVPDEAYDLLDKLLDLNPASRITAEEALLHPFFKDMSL

[12] = molecular target: Mitogen-activated protein kinase 14 (Homo sapiens, UniProt Q16539); assay: Inhibition of p38alpha
Chain of Mitogen-activated protein kinase 14 (Q16539 whole entry): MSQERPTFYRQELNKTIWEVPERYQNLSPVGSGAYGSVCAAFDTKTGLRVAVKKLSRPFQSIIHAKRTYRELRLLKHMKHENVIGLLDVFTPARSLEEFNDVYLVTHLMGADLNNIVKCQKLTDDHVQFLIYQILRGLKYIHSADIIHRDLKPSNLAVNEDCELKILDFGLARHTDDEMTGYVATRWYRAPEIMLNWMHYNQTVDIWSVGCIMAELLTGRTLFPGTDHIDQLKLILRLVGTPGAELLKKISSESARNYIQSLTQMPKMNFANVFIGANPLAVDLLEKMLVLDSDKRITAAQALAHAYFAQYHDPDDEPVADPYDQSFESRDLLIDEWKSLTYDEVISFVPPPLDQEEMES

[13] = molecular target: RAC-alpha serine/threonine-protein kinase (Homo sapiens, UniProt P31749); assay: Inhibition of AKT1
[14] = molecular target: Serine/threonine-protein kinase PAK 4 (Homo sapiens, UniProt O96013); assay: Inhibition of PAK4 by scintillation proximity assay
[15] = molecular target: High affinity nerve growth factor receptor (Homo sapiens, UniProt P04629); assay: Inhibition of TRKA
[16] = molecular target: Protein kinase C alpha type (Homo sapiens, UniProt P17252); assay: Inhibition of PKCalpha by scintillation proximity assay
[17] = molecular target: Inhibitor of nuclear factor kappa-B kinase subunit beta (Homo sapiens, UniProt O14920); assay: Inhibition of IKK2 by scintillation proximity assay
[18] = molecular target: ALK tyrosine kinase receptor (Homo sapiens, UniProt Q9UM73); assay: Inhibition of ALK by scintillation proximity assay
Chain of ALK tyrosine kinase receptor (Q9UM73 whole entry): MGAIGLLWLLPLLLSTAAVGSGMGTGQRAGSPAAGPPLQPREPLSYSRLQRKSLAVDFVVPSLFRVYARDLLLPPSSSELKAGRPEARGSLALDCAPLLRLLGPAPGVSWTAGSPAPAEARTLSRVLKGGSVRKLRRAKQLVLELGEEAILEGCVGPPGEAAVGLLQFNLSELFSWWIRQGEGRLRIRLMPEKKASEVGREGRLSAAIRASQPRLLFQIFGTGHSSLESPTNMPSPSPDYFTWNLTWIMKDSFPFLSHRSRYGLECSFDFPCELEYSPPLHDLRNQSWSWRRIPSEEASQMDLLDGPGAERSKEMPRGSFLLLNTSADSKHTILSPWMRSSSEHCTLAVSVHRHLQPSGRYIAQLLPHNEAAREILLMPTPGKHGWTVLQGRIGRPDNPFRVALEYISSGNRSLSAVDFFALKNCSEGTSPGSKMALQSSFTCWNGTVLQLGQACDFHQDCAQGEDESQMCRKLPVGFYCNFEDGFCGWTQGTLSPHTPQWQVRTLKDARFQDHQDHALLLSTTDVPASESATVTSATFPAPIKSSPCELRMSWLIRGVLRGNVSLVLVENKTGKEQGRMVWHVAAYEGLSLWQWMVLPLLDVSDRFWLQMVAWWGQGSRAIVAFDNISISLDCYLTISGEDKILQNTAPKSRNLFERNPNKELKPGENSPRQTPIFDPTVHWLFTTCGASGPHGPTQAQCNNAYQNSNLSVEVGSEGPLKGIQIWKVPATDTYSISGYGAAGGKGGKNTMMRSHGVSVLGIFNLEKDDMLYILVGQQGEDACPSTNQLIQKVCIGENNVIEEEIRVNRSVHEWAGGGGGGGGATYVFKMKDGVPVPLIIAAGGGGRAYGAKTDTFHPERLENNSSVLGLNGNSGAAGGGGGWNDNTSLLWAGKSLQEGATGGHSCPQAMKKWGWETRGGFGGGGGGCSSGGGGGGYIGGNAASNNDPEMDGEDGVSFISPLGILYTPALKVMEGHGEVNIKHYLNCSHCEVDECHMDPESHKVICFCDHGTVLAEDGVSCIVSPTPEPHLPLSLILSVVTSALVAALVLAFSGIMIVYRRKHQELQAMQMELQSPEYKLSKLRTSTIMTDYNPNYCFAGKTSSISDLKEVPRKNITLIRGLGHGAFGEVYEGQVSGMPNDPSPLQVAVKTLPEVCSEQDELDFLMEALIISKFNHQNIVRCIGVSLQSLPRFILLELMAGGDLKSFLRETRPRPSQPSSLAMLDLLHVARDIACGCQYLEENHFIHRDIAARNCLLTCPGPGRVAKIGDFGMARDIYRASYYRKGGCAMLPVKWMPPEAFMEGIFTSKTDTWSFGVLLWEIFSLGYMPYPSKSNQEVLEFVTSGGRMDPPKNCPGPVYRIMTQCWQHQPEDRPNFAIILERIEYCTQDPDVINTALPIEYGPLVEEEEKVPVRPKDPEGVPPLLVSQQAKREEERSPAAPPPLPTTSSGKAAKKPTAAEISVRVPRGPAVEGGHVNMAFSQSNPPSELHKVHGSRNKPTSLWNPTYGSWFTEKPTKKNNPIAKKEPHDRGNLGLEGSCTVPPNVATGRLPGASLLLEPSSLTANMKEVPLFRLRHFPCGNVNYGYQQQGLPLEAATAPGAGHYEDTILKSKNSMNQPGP

[19] = molecular target: Aurora kinase A (Homo sapiens, UniProt O14965); assay: Inhibition of Aurora A by scintillation proximity assay
[20] = AUC in nu/nu mouse at 10 mg/kg, iv; assay type: ADME, organism-based; set-up: dose 10 mg/kg, route intravenous; conditions: plasma
Method in brief: (§1)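 Healthy nude mice given 10 mg/kg iv as the hydrochloride salt in 5% dextrose solution. Six mice in total, three per leg (iv and oral). Saphenous-vein blood taken predose and at 0.083, 0.5, 1, 6 and 24 h after iv dosing. Plasma separated by centrifugation (10,000g, 3 min, 4 °C) and stored at -80 °C until analysis.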

[21] = molecular target: Vascular endothelial growth factor receptor 3 (Homo sapiens, UniProt P35916); assay: Inhibition of VEGFR3 by scintillation proximity assay
[22] = Half life in nu/nu mouse at 10 mg/kg, iv; assay type: ADME, organism-based; set-up: dose 10 mg/kg, route intravenous; conditions: in vivo; method in brief: as §1
[23] = molecular target: Insulin-like growth factor 1 receptor (Homo sapiens, UniProt P08069); assay: Inhibition of IGF1R by scintillation proximity assay
[24] = tested on: Mus musculus; assay: Toxicity in BALB/c nu/nu mouse at 10 to 30 mg/kg, iv QD for 10 consecutive days measured post last dose; assay type: organism-based; set-up: dose 10-30 mg/kg, route intravenous; conditions: in vivo
Method in brief: (§2)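 Tumour-bearing nude mice were dosed iv once daily for 10 consecutive days, with compound dissolved in 5% dextrose; vehicle-treated mice served as controls. Doses were 10, 20 and 30 mg/kg in the A2780 model (starting day 8), and 10 and 20 mg/kg in the HCT-116 and BX-PC3 models. Body weight change was compared with controls, and gross autopsy was performed.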

[25] = molecular target: Serine/threonine-protein kinase Nek6 (Homo sapiens, UniProt Q9HC98); assay: Inhibition of NEK6 by scintillation proximity assay
[26] = molecular target: cAMP-dependent protein kinase catalytic subunit alpha (Homo sapiens, UniProt P17612); assay: Inhibition of PKAalpha by scintillation proximity assay
[27] = molecular target: Receptor-type tyrosine-protein kinase FLT3 (Homo sapiens, UniProt P36888); assay: Inhibition of FLT3 by scintillation proximity assay
[28] = Volume of distribution at steady state in nu/nu mouse at 10 mg/kg, iv; assay type: ADME, organism-based; set-up: dose 10 mg/kg, route intravenous; conditions: in vivo, read-out: Vdss
Method in brief: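 Healthy nude mice received a single 10 mg/kg iv dose as the hydrochloride salt in 5% dextrose; six mice were used in total across the iv and oral legs. Saphenous-vein blood was drawn predose and at 0.083, 0.5, 1, 6 and 24 h. Samples were spun at 10,000g for 3 min at 4 °C, and plasma was stored at −80 °C until analysis.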

[29] = molecular target: Cyclin-dependent kinase 4/cyclin D1 (Homo sapiens, UniProt P11802); assay: Inhibition of CDK4/cyclin D1 by scintillation proximity assay; assay type: protein-complex assay
[30] = tested on: Mus musculus; assay: Toxicity in BALB/c nu/nu mouse assessed as body weight reduction at 10 to 30 mg/kg, iv QD for 10 consecutive days measured post last dose; assay type: organism-based; set-up: dose 10-30 mg/kg, route intravenous; scale not given: the % may be the effect or the level left; conditions: in vivo; method in brief: as §2
[31] = molecular target: Glycogen synthase kinase-3 beta (Homo sapiens, UniProt P49841); assay: Inhibition of GSK3-beta by scintillation proximity assay
[32] = Cmax in nu/nu mouse at 10 mg/kg, iv; assay type: ADME, organism-based; set-up: dose 10 mg/kg, route intravenous; conditions: in vivo; method in brief: as §1
[33] = molecular target: Cyclin-dependent kinase 5/CDK5 activator 1 (Homo sapiens, UniProt Q00535); assay: Inhibition of CDK5/p25 by scintillation proximity assay; assay type: protein-complex assay
Chain of Cyclin-dependent kinase 5/CDK5 activator 1 (Q00535 whole entry): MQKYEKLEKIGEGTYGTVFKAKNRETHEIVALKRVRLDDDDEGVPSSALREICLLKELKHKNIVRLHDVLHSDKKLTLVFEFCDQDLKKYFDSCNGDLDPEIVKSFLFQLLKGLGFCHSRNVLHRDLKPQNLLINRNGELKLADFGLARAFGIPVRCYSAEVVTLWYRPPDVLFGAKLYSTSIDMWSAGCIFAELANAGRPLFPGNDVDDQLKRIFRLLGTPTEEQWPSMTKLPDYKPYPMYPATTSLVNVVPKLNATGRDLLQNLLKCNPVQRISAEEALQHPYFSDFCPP
Chain of Cyclin-dependent kinase 5/CDK5 activator 1 (Q15078 whole entry, further chain): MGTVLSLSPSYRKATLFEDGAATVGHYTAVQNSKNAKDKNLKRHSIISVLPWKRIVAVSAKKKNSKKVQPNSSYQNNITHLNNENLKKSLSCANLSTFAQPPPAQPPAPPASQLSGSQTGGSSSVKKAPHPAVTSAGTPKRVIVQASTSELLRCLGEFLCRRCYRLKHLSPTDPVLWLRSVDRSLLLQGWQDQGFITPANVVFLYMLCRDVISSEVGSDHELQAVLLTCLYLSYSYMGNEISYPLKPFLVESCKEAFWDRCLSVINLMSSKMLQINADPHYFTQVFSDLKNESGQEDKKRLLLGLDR

[34] = Clearance in nu/nu mouse at 10 mg/kg, iv; assay type: ADME, organism-based; set-up: dose 10 mg/kg, route intravenous; conditions: in vivo; method in brief: as §1
[35] = molecular target: Serine/threonine-protein kinase Chk1 (Homo sapiens, UniProt O14757); assay: Inhibition of CHK1 by scintillation proximity assay
[36] = Solubility in 5% dextrose solution; assay type: physicochemical
[37] = tested on: A2780; assay: Cell cycle arrest in human A2780 cells assessed as accumulation at G2/M phase at 3 uM after 24 hrs by FACS analysis; assay type: functional
Method in brief: (§3)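 A2780 cells (ECACC) seeded at 25000 cells/cm² in RPMI 1640, pH 7.4, with 10% FBS, 2 mM L-glutamine and penicillin–streptomycin, at 37 °C in 5% CO₂. After 24 h, treated for 24 h at 1 and 3 µM. Floating and trypsinised adherent cells pooled, PBS-washed, and DNA content analysed by flow cytometry.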

[38] = molecular target: Hepatocyte growth factor receptor (Homo sapiens, UniProt P08581)
[39] = tested on: A2780; assay: Antiproliferative activity against human A2780 cells after 72 hrs by CellTiter-Glo luminescence assay; conditions: A2780, 72 h
[40] = molecular target: Serine/threonine-protein kinase PLK2 (Homo sapiens, UniProt Q9NYY3); assay: Inhibition of PLK2 by scintillation proximity assay
[41] = molecular target: Mitogen-activated protein kinase 1 (Homo sapiens, UniProt P28482); assay: Inhibition of ERK2
[42] = Inhibition of CK2 by scintillation proximity assay
[43] = Inhibition of SULU1 by scintillation proximity assay
[44] = tested on: A2780; assay: Cell cycle arrest in human A2780 cells assessed as accumulation at S phase at 3 uM after 24 hrs by FACS analysis; assay type: functional; method in brief: as §3
[45] = molecular target: Cyclin-dependent kinase 2/cyclin A (Homo sapiens, UniProt P24941); assay: Inhibition of human CDK2/cyclin A expressed in Escherichia coli BL21 by scintillation proximity assay
[46] = tested on: A2780; assay: Inhibition of cellular DNA synthesis in human A2780 cells assessed as BrdU incorporation into nuclear DNA at 3 uM after 24 hrs by Hoechst 33342 staining-based microscopic analysis; assay type: functional; set-up: scale not given: the % may be the effect or the level left
Method in brief: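 A2780 human ovarian adenocarcinoma cells were seeded at 25000 cells/cm² in RPMI 1640 pH 7.4 with 10% FBS, 2 mM L-glutamine and penicillin–streptomycin. They were kept at 37 °C in 5% CO₂. After 24 h they were exposed to compound for 24 h. Floating and adherent cells were harvested with trypsin/EDTA, washed in PBS, and split for flow cytometry, immunoblot and BrdU incorporation.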

[47] = Inhibition of PDGFR by scintillation proximity assay
[48] = molecular target: Vascular endothelial growth factor receptor 2 (Homo sapiens, UniProt P35968); assay: Inhibition of VEGFR2 by scintillation proximity assay
[49] = molecular target: Mast/stem cell growth factor receptor Kit (Homo sapiens, UniProt P10721); assay: Inhibition of cKit by scintillation proximity assay
[50] = Inhibition of NIM by scintillation proximity assay
[51] = molecular target: Cyclin-dependent kinase 2/cyclin E1 (Homo sapiens, UniProt P24941); assay: Inhibition of CDK2/cyclin E by scintillation proximity assay; assay type: protein-complex assay
[52] = molecular target: Tyrosine-protein kinase ABL1 (Homo sapiens, UniProt P00519); assay: Inhibition of c-ABL by scintillation proximity assay
[53] = tested on: A2780; assay: Cell cycle arrest in human A2780 cells assessed as accumulation at G0/G1 phase at 3 uM after 24 hrs by FACS analysis; assay type: functional; method in brief: as §3
[54] = Inhibition of STK2 by scintillation proximity assay
[55] = molecular target: Proto-oncogene tyrosine-protein kinase receptor Ret (Homo sapiens, UniProt P07949); assay: Inhibition of RET by scintillation proximity assay
[56] = molecular target: Insulin receptor (Homo sapiens, UniProt P06213); assay: Inhibition of IR by scintillation proximity assay

- IC50 [1]: > 10 µM
- IC50 [2]: 0.01 µM
- fraction unbound [3]: 0.46
- activity at 10 µM [4]: 91%
- solubility [5]: > 225 µM
- IC50 [6]: > 10 µM
- IC50 [7]: > 10 µM
- IC50 [8]: > 10 µM
- IC50 [9]: 0.06 µM
- IC50 [10]: > 10 µM
- IC50 [11]: > 10 µM
- IC50 [12]: > 10 µM
- IC50 [13]: > 10 µM
- IC50 [14]: > 10 µM
- IC50 [15]: > 10 µM
- IC50 [16]: > 10 µM
- IC50 [17]: > 10 µM
- IC50 [18]: > 10 µM
- IC50 [19]: > 10 µM
- AUC [20]: 19.2 µM·h
- IC50 [21]: > 10 µM
- half-life [22]: 4.1 h
- IC50 [23]: > 10 µM
- IC50 [25]: > 10 µM
- IC50 [26]: > 10 µM
- IC50 [27]: > 10 µM
- Vd [28]: 1.36 L/kg
- IC50 [29]: 0.062 µM
- IC50 [31]: 0.079 µM
- Cmax [32]: 36.5 µM
- IC50 [33]: 0.005 µM
- clearance [34]: 23.9 mL/min/kg
- IC50 [35]: > 10 µM
- solubility [36]: 10000 µg/mL (≈ 27.7 mM)
Structure (SMILES): CC(C)CC(=O)Nc1[nH]nc2c1CN(C(=O)C1CCN(C)CC1)C2(C)C [PHA-793887]
- Activity [24]: Non-toxic
- Activity [30]: < 10%

- IC50 [1]: > 10 µM
- IC50 [38]: > 10 µM
- IC50 [39]: 0.31 µM
- IC50 [40]: > 10 µM
- solubility [5]: 186 µM (≈ 70 µg/mL)
- IC50 [6]: > 10 µM
- IC50 [7]: > 10 µM
- IC50 [8]: > 10 µM
- IC50 [9]: 0.45 µM
- IC50 [10]: > 10 µM
- IC50 [11]: > 10 µM
- IC50 [12]: > 10 µM
- IC50 [41]: > 10 µM
- IC50 [13]: > 10 µM
- IC50 [14]: > 10 µM
- IC50 [16]: > 10 µM
- IC50 [42]: > 10 µM
- IC50 [17]: > 10 µM
- IC50 [43]: > 10 µM
- IC50 [18]: > 10 µM
- IC50 [45]: 0.06 µM
- IC50 [19]: > 10 µM
- IC50 [21]: > 10 µM
- IC50 [23]: > 10 µM
- IC50 [47]: > 10 µM
- IC50 [48]: > 10 µM
- IC50 [25]: > 10 µM
- IC50 [49]: > 10 µM
- IC50 [26]: > 10 µM
- IC50 [27]: > 10 µM
- IC50 [50]: > 10 µM
- IC50 [51]: 0.09 µM
- IC50 [52]: > 10 µM
- IC50 [31]: 3.63 µM
- IC50 [54]: > 10 µM
- IC50 [33]: 0.14 µM
- IC50 [55]: > 10 µM
- IC50 [35]: > 10 µM
- IC50 [56]: > 10 µM
- solubility [36]: 3400 µg/mL (≈ 9.03 mM)
Structure (SMILES): CC(C)(C)C(=O)N1Cc2c(NC(=O)c3cc(F)cc(F)c3)n[nH]c2C1(C)C
- Activity [37]: 26%
- Activity [44]: -52%
- Activity [46]: -96%
- Activity [53]: 22%
